For one series, the system named is P. falciparum TM90 C2b. Nature of the series: 72-hour [3H]hypoxanthine incorporation assay, field adapted strain TM90 C2b. In kind it is cell-based. To be noted: Plasmodium falciparum, TM90, read-out: IC50, TM90 C2b. A digest of the protocol:
(§1)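 Intraerythrocytic asexual-stage activity was measured against field-adapted drug-resistant P. falciparum strains. The drug-sensitive NF54 strain served as the wild-type reference, and fold shift was taken relative to NF54. Chloroquine and artesunate were run as control drugs.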

The next series deals with P. falciparum Cam3.I. Briefly: 72-hour [3H]hypoxanthine incorporation assay, field adapted strain Cam3.I. To be noted: Plasmodium falciparum, read-out: IC50, Cam3.I. The class given is cell-based. The gist of the method:
as §1

In another series the test system is P. falciparum K1. Briefly: 72-hour [3H]hypoxanthine incorporation assay, field adapted strain K1. The class given is cell-based. To be noted: Plasmodium falciparum, K1, read-out: IC50, K1. The gist of the method:
as §1

The subject of another series is P. falciparum 7G8. Nature of the series: 72-hour [3H]hypoxanthine incorporation assay, field adapted strain 7G8. In kind it is cell-based. To be noted: Plasmodium falciparum, 7G8, read-out: IC50, 7G8. The gist of the method:
as §1

The next series has as its system P. falciparum Dd2. Nature of the series: 72-hour [3H]hypoxanthine incorporation assay, field adapted strain Dd2. In kind it is cell-based. To be noted: Plasmodium falciparum, DD2, read-out: IC50, Dd2. A digest of the protocol:
as §1

Series [1] is described as follows: Metabolic stability study using human liver microsomes. The class given is in vitro ADME. To be noted: pooled human liver microsomes. (Liver microsomes are vesicles of endoplasmic reticulum, rich in cytochrome P450 enzymes.)
For another series, the system named is P. falciparum 3D7. Nature of the series: In vitro P. falciparum viability assay, 3D7 strain, 72-hour SYBR green. In kind it is cell-based, Plasmodium falciparum. To be noted: for IC50: Plasmodium falciparum, 3D7, 72 h, read-out: 3D7 IC50. The gist of the method: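 Asexual blood-stage growth inhibition was measured on the 3D7 strain with 72 h exposure to test compound. IC50 values are geometric mean ± SEM of at least two independent experiments.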

Series [2] has as its system P. falciparum clone A3 (PfeEF2 Y719C). Briefly: 72 hour concentration-response assay, MMV692140-selected clone A3. The class given is cell-based, Plasmodium falciparum. To be noted: vs parental Dd2-B2, Figure 3. A digest of the protocol:
(§2)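 Drug-selected P. falciparum clones carry PfeEF2 point mutations in the chloroquine-resistant Dd2-B2 background and are compared with the parental Dd2-B2 clone. […] Each clone was tested against parent by unpaired t test with Welch's correction.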

For series [3], the system named is P. falciparum clone D6 (PfeEF2 Y186N). Briefly: 72 hour concentration-response assay, M5717-selected clone D6. The class given is cell-based, Plasmodium falciparum. A digest of the protocol: as §2
In series [4] the test system is P. falciparum clone G12 (PfeEF2 L507S). Briefly: 72 hour concentration-response assay, MMV692140-selected clone G12. In kind it is cell-based, Plasmodium falciparum. To be noted: vs parental Dd2-B2, Figure 3. The gist of the method: as §2
Series [5] concerns P. falciparum clone F8 (PfeEF2 L775F). Nature of the series: 72 hour concentration-response assay, M5717-selected clone F8. In kind it is cell-based, Plasmodium falciparum. A digest of the protocol:
as §2

Series [6] concerns P. falciparum clone D3 (PfeEF2 F770L). Briefly: 72 hour concentration-response assay, MMV692140-selected clone D3. The class given is cell-based, Plasmodium falciparum. To be noted: IC50 vs Dd2-B2 parent. A digest of the protocol: as §2
In series [7] the test system is P. falciparum Dd2 (PfeEF2). Nature of the series: In vitro intraerythrocytic antimalarial activity, lab adapted strain Dd2. To be noted: Plasmodium falciparum, DD2, read-out: IC50, Dd2 (PfeEF2). The class given is cell-based. A digest of the protocol: (§3)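 Intraerythrocytic asexual-stage activity was measured against laboratory resistant lines, with resistance mutations introduced into a Dd2 wild-type background. Fold shift was taken relative to Dd2 wild type. Strain-matched reference inhibitors were tested on Dd2 wild type and on the mutant lines. Values are means of at least two independent experiments.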

Series [8] relates to P. falciparum clone E5 (PfeEF2 E134D). Nature of the series: 72 hour concentration-response assay, M5717-selected clone E5. In kind it is cell-based, Plasmodium falciparum. A digest of the protocol:
as §2

The next series concerns P. falciparum Dd2 (wt). Briefly: In vitro intraerythrocytic antimalarial activity, Dd2. In kind it is cell-based, Plasmodium falciparum.
Series [9] relates to P. falciparum Dd2 (Pfdhodh). Nature of the series: In vitro intraerythrocytic antimalarial activity, lab adapted strain Dd2. The class given is cell-based, Plasmodium falciparum. A digest of the protocol:
as §3

Series [10] concerns P. falciparum Dd2 (Pfcytb). The series is described as above. The class given is cell-based, Plasmodium falciparum. The gist of the method:
as §3

Series [11] concerns P. falciparum Dd2 (Pfpi4k). The series is described as above. In kind it is cell-based, Plasmodium falciparum. A digest of the protocol:
as §3

The mark [12] stands for this setting: Plasmodium falciparum, DD2, read-out: IC50, Dd2 (wt).

What is called IC50 is the concentration that inhibits the measured activity by half. In general, microsomal CLint refers to the rate of metabolic loss divided by the concentration.

Like-named read-outs stand apart in the source and are kept apart here.

Consider `C[C@H]1[C@H](OC(=O)CCC(=O)O)O[C@@H]2O[C@@]3(C)CC[C@H]4[C@H](C)CC[C@@H]1[C@@]24OO3` [Artesunate], for which the IC50 in the series with P. falciparum TM90 C2b was found to be 5 nM; in the series with P. falciparum Cam3.I, 11 nM; in the series on P. falciparum K1 it was 2 nM; in the series on P. falciparum 7G8 it was 2 nM; in the series on P. falciparum Dd2, 6 nM.

In the case of `CCN(CC)CCCC(C)Nc1ccnc2cc(Cl)ccc12` (centres unmarked) [Chloroquine], the concentration for half-maximal inhibition (IC50) in the series with P. falciparum TM90 C2b stood at 140 nM; in the series on P. falciparum Cam3.I, 180 nM; with P. falciparum K1 it was 200 nM; in the series on P. falciparum 7G8, 80 nM; with P. falciparum Dd2, 160 nM.

Regarding `COc1ccc(-n2nnnc2N2CCC(C(=O)N3CCCc4ccccc43)CC2)cc1` [Compound 7, (3,4-Dihydroquinolin-1(2H)-yl)(1-(1-(4-methoxyphenyl)-1H-tetrazol-5-yl)piperidin-4-yl)methanone], the microsomal CLint at 1 µM in series [1] was determined as 521 µL/min/mg. Also, the concentration for half-maximal inhibition (IC50) in the series on P. falciparum 3D7 came out at 900 ± 140 nM.

As to `Cc1ccccc1-n1nnnc1N1CCC(C(=O)N2CCCc3ccccc32)CC1` [Compound 8, (3,4-Dihydroquinolin-1(2H)-yl)(1-(1-(o-tolyl)-1H-tetrazol-5-yl)piperidin-4-yl)methanone], the IC50 with P. falciparum 3D7 was 1400 ± 20 nM.

Take `O=C(C1CCN(c2nnnn2-c2ccc(OC(F)(F)F)cc2)CC1)N1CCCc2ccccc21` [Compound 9]: the IC50 in the series with P. falciparum 3D7 amounted to 5500 ± 860 nM.

`O=C(C1CCN(c2nnnn2-c2ccccc2)CC1)N1CCCc2c(Cl)cccc21` [Compound 17, (5-Chloro-3,4-dihydroquinolin-1(2H)-yl)(1-(1-phenyl-1H-tetrazol-5-yl)piperidin-4-yl)methanone]: in the series with P. falciparum 3D7, the IC50 amounted to 600 ± 90 nM.

Turning to `O=C(C1CCN(c2nnnn2-c2ccccc2)CC1)N1CCCc2cc(Cl)ccc21` [Compound 20, (6-Chloro-3,4-dihydroquinolin-1(2H)-yl)(1-(1-phenyl-1H-tetrazol-5-yl)piperidin-4-yl)methanone], the IC50 with P. falciparum 3D7 was over 25000 nM.

On to `N#Cc1ccc2c(c1)N(C(=O)C1CCN(c3nnnn3-c3ccccc3)CC1)CCC2` [Compound 22], for which, in the series with P. falciparum 3D7, the IC50 was over 25000 nM.

On to `O=C(C1CCN(c2nnnn2-c2ccccc2)CC1)N1CCCc2ccc(Cl)cc21` [Compound 23, (7-Chloro-3,4-dihydroquinolin-1(2H)-yl)(1-(1-phenyl-1H-tetrazol-5-yl)piperidin-4-yl)methanone], for which, in the series on P. falciparum 3D7, the IC50 was over 25000 nM.

For the molecule `O=C(C1CCN(c2nnnn2-c2ccccc2)CC1)N1CCCc2ncccc21` [Compound 24, (3,4-Dihydro-1,5-naphthyridin-1(2H)-yl)(1-(1-phenyl-1H-tetrazol-5-yl)piperidin-4-yl)methanone], the 50% inhibitory concentration (IC50) in the series with P. falciparum 3D7 came to 10200 ± 750 nM.

For the molecule `O=C(C1CCN(c2nnnn2-c2ccccc2)CC1)N1CCCc2cnccc21` [Compound 25, (3,4-Dihydro-1,6-naphthyridin-1(2H)-yl)(1-(1-phenyl-1H-tetrazol-5-yl)piperidin-4-yl)methanone], the IC50 with P. falciparum 3D7 is 10800 ± 650 nM.

The molecule `CC(C)n1nnnc1N1CCC(C(=O)N2CCCc3ccccc32)CC1` [Compound 27, (3,4-Dihydroquinolin-1(2H)-yl)(1-(1-isopropyl-1H-tetrazol-5-yl)piperidin-4-yl)methanone] had an intrinsic metabolic clearance (microsomal CLint) at 1 µM in [1] of 135 µL/min/mg. The concentration for half-maximal inhibition (IC50) in the series on P. falciparum 3D7 was 5600 ± 920 nM.

As for `O=C(C1CCN(c2nnnn2C2CCCC2)CC1)N1CCCc2ccccc21` [Compound 28, (1-(1-cyclopentyl-1H-tetrazol-5-yl)piperidin-4-yl)(3,4-dihydroquinolin-1(2H)-yl)methanone], the intrinsic clearance (microsomal CLint) at 1 µM in [1] is over 400 µL/min/mg. Besides, the IC50 in the series on P. falciparum 3D7 came out at 3300 ± 480 nM.

On to `O=C(C1CCN(c2nnnn2C2CCCCC2)CC1)N1CCCc2ccccc21` [Compound 29], for which, in series [1], the microsomal CLint at 1 µM is over 400 µL/min/mg. Besides, the 50% inhibitory concentration (IC50) with P. falciparum 3D7 is 3500 ± 20 nM.

Take `O=C(C1CCN(c2nnnn2-c2ccc(F)cc2)CC1)N1CCOc2ccccc21` [Compound 30]: the microsomal CLint at 1 µM in series [1] came out at 83 µL/min/mg. Further, the IC50 with P. falciparum 3D7 was 8900 ± 1400 nM.

`COc1ccc(-n2nnnc2N2CCC(C(=O)N3CCCc4c(Cl)cccc43)CC2)cc1` [Compound 31] registered a microsomal CLint at 1 µM in series [1] of over 400 µL/min/mg. In addition, in the series on P. falciparum 3D7, the IC50 is 700 ± 100 nM.

`COc1ccc(-n2nnnc2N2CCC(C(=O)N3CCOc4c(Cl)cccc43)CC2)cc1` [Compound 32] displayed a microsomal CLint at 1 µM in series [1] of 78 µL/min/mg. In the series with P. falciparum 3D7, the IC50 was determined as 3600 ± 1200 nM.

Molecule `O=C(C1CCN(c2nnnn2-c2ccc(N3CCCC3)cc2)CC1)N1CCCc2c(Cl)cccc21` [Compound 33] gave a microsomal CLint at 1 µM in series [1] of over 400 µL/min/mg. Besides, in the series with P. falciparum 3D7, the IC50 was 110 ± 10 nM.

The molecule `O=C(C1CCN(c2nnnn2-c2ccc(N3CCCC3)cc2)CC1)N1CCOc2c(Cl)cccc21` [Compound 34] displayed an intrinsic clearance (microsomal CLint) at 1 µM in series [1] of 296 µL/min/mg. For the same molecule, in the series with P. falciparum 3D7, the IC50 amounted to 1600 ± 81 nM.

In the case of `O=C(C1CCN(c2nnnn2-c2ccc(N3CCCC3)cc2)CC1)N1CCCc2c(F)cccc21` [Compound 36, (5-fluoro-3,4-dihydroquinolin-1(2H)-yl)(1-(1-(4-(pyrrolidin-1-yl)phenyl)-1H-tetrazol-5-yl)piperidin-4-yl)methanone], the microsomal CLint at 1 µM in series [1] is over 400 µL/min/mg. The half-inhibitory concentration (IC50) in the series with P. falciparum 3D7 was 66 ± 8 nM. Moreover, the “improvement of antimalarial asexual blood stage in vitro potency” value in the series on P. falciparum 3D7 (relative to hit compound 2, 72-hour 3D7 assay) came out at 30 fold.

As for `O=C(NCCN1CCCC1)c1cc(-c2ccc(CN3CCOCC3)cc2)nc2ccc(F)cc12` [Compound M5717], the “Cross resistance of compound 2-selected clone A3” value in [2] is listed as “not cross‐resistant”. For the same molecule, the “Fold shift, clone D6” value in series [3] (IC50 vs Dd2-B2 parent) came out at 14700x fold. Further, the concentration for half-maximal inhibition (IC50) in [3] (Plasmodium falciparum, D6, 72 h, read-out: IC50, clone D6) is 3100 nM; in series [5] (Plasmodium falciparum, 72 h, read-out: IC50, clone F8), 660 nM; in series [7], 3100 nM; in series [8] (Plasmodium falciparum, 72 h, read-out: IC50, clone E5) it was 5.8 nM; with P. falciparum Dd2 (wt) (setting [12]), 2 nM. Also, in series [4], the “Cross resistance of compound 2-selected clone G12” value is “not cross‐resistant”. In series [5] (IC50 vs Dd2-B2 parent), the “Fold shift, clone F8” value was determined as 3100x fold. Besides, in series [6], the “Fold shift, clone D3” value stood at 1.6 fold. Besides, in [8] (IC50 vs Dd2-B2 parent), the “Fold shift, clone E5” value turned out to be 27x fold.

`Cc1cc(Nc2ccc(S(F)(F)(F)(F)F)cc2)n2nc(C(C)(F)F)nc2n1` [DSM265]: the IC50 in [9] (Plasmodium falciparum, DD2, read-out: IC50, Dd2 (Pfdhodh)) was 143 nM; in the series on P. falciparum Dd2 (wt) (setting [12]), 8 nM. Moreover, the “fold shift, Dd2 (Pfdhodh)” value in series [9] (vs Dd2 (wt)) was 18 fold.

In the case of `COc1cc2[nH]c(C)c(-c3ccc(Oc4ccc(OC(F)(F)F)cc4)cc3)c(=O)c2cc1Cl` [ELQ300], the concentration for half-maximal inhibition (IC50) in [10] (read-out: IC50, Dd2 (Pfcytb), reference compound) amounted to 254 nM; with P. falciparum Dd2 (wt) (read-out: IC50, Dd2 (wt), reference compounds), 19 nM. Moreover, the “fold shift, Dd2 (Pfcytb)” value in [10] (vs Dd2 (wt)) is 13 fold.

Take `CS(=O)(=O)c1ccc(-c2cnc(N)c(-c3ccc(C(F)(F)F)nc3)c2)cc1` [MMV390048]: the half-maximal inhibitory concentration (IC50) in series [11] (Plasmodium falciparum, DD2, read-out: IC50, Dd2 (Pfpi4k)) was 102 nM; in the series with P. falciparum Dd2 (wt) (setting [12]), 21.2 nM. Besides, the “fold shift, Dd2 (Pfpi4k)” value in [11] (vs Dd2 (wt)) turned out to be 4.8 fold.

Source of the values: paper PMC9827907 (Chemmedchem, 2022).
